Our source for the Activity and MIC values is ChEMBL document CHEMBL4837237, “Broomeanamides: Cyclic Octapeptides from an Isolate of the Fungicolous Ascomycete Sphaerostilbella broomeana from India” (J Nat Prod, 2021).

For test [1], the system named is Staphylococcus aureus. Kind of test: Antibacterial activity against Staphylococcus aureus ATCC 29213 assessed as bacterial growth inhibition at 50 ug/disk measured after 24 to 72 hrs by disk diffusion assay. It counts as functional, organism-based. To be noted: time 24-72 hrs. In short, it runs like this:
(§1)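 Agar disk diffusion. Inoculum suspension (1–3 mL) mixed into 100 mL autoclaved medium cooled to 45 °C: yeast malt agar for the yeast, tryptic soy agar for the bacterium. Poured as 5 mL plates. 6.25 mm paper disks loaded with 50 μg sample, solvent evaporated. Incubated at room temperature 24–72 h. Amphotericin or gentamicin at 25 μg/disk as positive controls.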
(A growth-free zone around the sample is the usual read-out of agar diffusion tests.)

In test [2] the test system is Staphylococcus aureus. Kind of test: Antibacterial activity against Staphylococcus aureus ATCC 43300 assessed as bacterial growth inhibition incubated for 24 hrs by alamarBlue dye based assay. It counts as functional. The method, boiled down: (§2)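 Broth MIC, modified CLSI method. Overnight cultures diluted to OD600 0.8 in PBS, then 1000-fold in MOPS-buffered RPMI-1640. Exposed to serial dilutions from 0.25 to 128 μM. Growth read by adding 10% alamarBlue. S. aureus ATCC 43300: 24 h at 37 °C. C. albicans ATCC 10231: 48 h at 23 °C. C. neoformans H99: 48 h at 23 and at 37 °C. Controls: chlortetracycline + streptomycin (bacterium), amphotericin B (fungi).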
Background: Alamar Blue is a resazurin reagent that responds to reducing activity.

Test [3] relates to Cryptococcus neoformans. Kind of test: Antifungal activity against Cryptococcus neoformans H99 assessed as fungal growth inhibition incubated for 48 hrs at 37 degC by alamarBlue dye based assay. The format is functional. The method, boiled down: as §2
Test [4] deals with Cryptococcus neoformans. Kind of test: Antifungal activity against Cryptococcus neoformans H99 assessed as fungal growth inhibition incubated for 48 hrs at 23 degC by alamarBlue dye based assay. It counts as functional. In short, it runs like this: as §2
For test [5], the system named is Candida albicans. Kind of test: Antifungal activity against Candida albicans ATCC10231 assessed as fungal growth inhibition at 50 ug/disk measured after 24 to 72 hrs by disk diffusion assay. The format is functional, organism-based. To be noted: time 24-72 hrs. The method, boiled down:
as §1

For test [6], the system named is Candida albicans. Kind of test: Antifungal activity against Candida albicans ATCC 10231 assessed as fungal growth inhibition incubated for 48 hrs by alamarBlue dye based assay. The format is functional. The method, boiled down:
as §2

≈ marks a conversion by molar mass, not a printed value. Calls of active or inactive are those of the source. Square brackets hold non-standard residues; d marks the D form. Peptide text beside a SMILES is read from it. ξ: configuration not given here. NMeF = CN[C@@H](Cc1ccccc1)C(=O)O; Ile(3ξ) = CCC(C)[C@H](N)C(=O)O; NMeL = CN[C@@H](CC(C)C)C(=O)O; NMeV = CN[C@H](C(=O)O)C(C)C

Regarding `CC(C)C[C@H]1C(=O)N[C@@H](C(C)C)C(=O)N2CCC[C@H]2C(=O)N(C)[C@@H](Cc2ccccc2)C(=O)N[C@@H](C)C(=O)N(C)[C@@H](C(C)C)C(=O)N(C)[C@@H](CC(C)C)C(=O)N[C@@H](C(C)C)C(=O)N1C` (cyclo(A[NMeV][NMeL]V[NMeL]VP[NMeF])), the result in test [1] was Active.

What is called MIC is the smallest concentration in the dilution series that meets the test's criterion for growth inhibition. As for `CCC(C)[C@@H]1NC(=O)[C@H](CC(C)C)N(C)C(=O)[C@H](C(C)C)N(C)C(=O)[C@H](C)NC(=O)[C@H](Cc2ccccc2)N(C)C(=O)[C@@H]2CCCN2C(=O)[C@H](C(C)C)NC(=O)[C@H](CC(C)C)N(C)C1=O` (some centres not stated) (cyclo(A[NMeV][NMeL][Ile(3ξ)][NMeL]VP[NMeF])), the MIC in test [2] was found to be 128 µg/mL (≈ 141 µM); in test [3], 8 µg/mL (≈ 8.8 µM); in test [4] it was 128 µg/mL (≈ 141 µM); in test [6], 64 µg/mL (≈ 70.4 µM). Further, the result in test [1] and in test [5] was Active.

In the case of `CN1C(=O)C2CCCN2C(=O)/C1=C/c1ccccc1` (configuration not stated), the result in test [1] and in test [5] was inactive.

On to `O=C1N/C(=C\c2ccccc2)C(=O)N2CCCC12` (configuration not stated), for which the result in test [1] and in test [5] was inactive.

For the compound `O=C1N[C@@H](Cc2ccccc2)C(=O)N2CCC[C@@H]12`, the outcome in test [1] and in test [5] was inactive.

`C[C@@H]1[C@H](O)[C@@H](C)/C=C/C=C/C=C/C=C/C=C/C=C/C=C/[C@H](O[C@@H]2O[C@H](C)[C@@H](O)[C@H](N)[C@@H]2O)C[C@@H]2O[C@](O)(C[C@@H](O)C[C@@H](O)[C@H](O)CC[C@@H](O)C[C@@H](O)CC(=O)O[C@H]1C)C[C@H](O)[C@H]2C(=O)O` [AMPHOTERICIN B]: the MIC in test [3] and in test [4] was 0.85 µg/mL (≈ 0.92 µM) throughout.

Regarding `O=C1/C(=C/c2ccccc2)NC(=O)C2(O)CCCN12` (configuration not stated), the result in test [1] and in test [5] was inactive.
